This passage reports Activity results from ChEMBL document CHEMBL4177755, “Combating Drug-Resistant Fungi with Novel Imperfectly Amphipathic Palindromic Peptides” (J Med Chem, 2018).

One experiment concerns Candida albicans. Nature of the experiment: Induction of cell wall permeabilization in Candida albicans cgmcc 2.2086 assessed as increase in NPN uptake by fluorescence spectrophotometric method. It is filed as functional, organism-based. The method in brief:
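Log-phase cells at OD600 0.2 in 5 mM HEPES (pH 7.4, 5 mM glucose) were preloaded with 10 μM NPN for 30 min, then peptide was added. Fluorescence (ex 350/em 420 nm) was followed until it plateaued and converted to % NPN uptake against initial and maximal fluorescence. Triplicate.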

The next experiment concerns Lipid bilayer. Nature of the experiment: Binding affinity to phosphatidylglycerol/cardiolipin/phosphatidylethanolamine large unilamellar vesicle assessed as induction of calcein leakage after 15 mins by spectrofluorophotometric method. The method in brief: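 Compositions were PG/CL/PE 2:1:7 w/w/w (E. coli membrane mimic; lines 4,5) and PC/PE/PI/ergosterol 5:4:1:2 w/w/w/w (fungal membrane mimic; lines 2,3). Lipids underwent 20 freeze–thaw cycles and were extruded through 100 nm filters; free calcein was removed by gel filtration.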

Take H-RRIRIIIRIRR-NH2: the Activity result in the experiment with Candida albicans and with Lipid bilayer was “Dose-dependent effect” in each case.
